Calls of active or inactive are those of the source.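 Rule for the calls: active = compounds whose fitted half-maximal concentration for reducing fibroblast viability is 100 µM or lower; inactive = the rest.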
Test: inhibition of LL 47 lung fibroblast growth, concentration-response curve, selectivity screen for endothelial cell growth inhibitor project, cellular system, ATP luminescence readout (AID 821);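 note: 100% = median of untreated cell-only wells and 0% = no luminescence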
Details: LL 47 lung fibroblast viability, ATP luminescence; at 20 µM (top of the series)
Method in brief: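 Material – LL 47 human lung fibroblasts · Input – 1,150 cells/well · Doses – compound concentration series from 0.039 to 20 µM, 0.2% DMSO · Timing – 72 h exposure, 37 °C · Detection – CellTiter-Glo luminescence · Read-out basis – percent viability relative to untreated wells, EC50 via 4-parameter fit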

CN1CCN(C(=O)c2ccc(COc3ccc(Cl)cc3Cl)cc2)CC1
viability: 103% (inactive)

CCCS(=O)(=O)N1CCC(C(=O)N2CCC3(CC2)OCCO3)CC1
viability: 97.5% (inactive)

CCCOC(=O)c1ccc(Oc2cn[nH]c2-c2ccc(OCC)cc2O)cc1
viability: 98.4% (inactive)

O=C(COC(=O)c1cccnc1Nc1cccc(C(F)(F)F)c1)NCc1ccc2c(c1)OCO2
viability: 130% (inactive)

Cc1ccc(-c2nnc(N3CCN(C(=O)CSc4ncn[nH]4)CC3)c3ccccc23)cc1
viability: 102% (inactive)

O=C(Nc1nnc(-c2ccc3c(c2)CCCC3)o1)c1ccc(Cl)cc1Cl
viability: 95.8% (inactive)

O=C(Nc1ccc2nn(-c3ccccc3)nc2c1)c1ccc2c(c1)OCCO2
viability: 105% (inactive)

COCCn1c(C)cc(C(=O)CSc2nc3ccccc3o2)c1C
viability: 129% (inactive)

COc1ccc(OC)c(C(=O)CSc2nnc(-c3ccc(OC)c(OC)c3)o2)c1
viability: 88.4% (inactive)

OC(C#Cc1ccccn1)c1cccs1 (stereo not drawn)
viability: 98.2% (inactive)

COC(=O)C1=C(C)N=c2s/c(=C3\C(=O)Nc4ccccc43)c(=O)n2C1c1ccccc1 (stereo not drawn)
viability: 80.9% (inactive)

O=C(Nc1ccc(Cl)c(Cl)c1)C1=Cc2ccccc2OC1
viability: 99.6% (inactive)

O=C(CN1CCN(S(=O)(=O)c2ccc(F)cc2)CC1)Nc1ccc2c(c1)OCO2
viability: 104% (inactive)

Cc1sc2nc(SCC(=O)NCc3ccco3)n(Cc3ccccc3)c(=O)c2c1C
viability: 98.4% (inactive)

CCc1ccc(NC(=O)CCc2nc3cccnc3n2Cc2ccc(OC)cc2)cc1
viability: 90.2% (inactive)

CCOc1ccc(-c2nn3c(-c4ccccc4)nnc3s2)cc1
viability: 113% (inactive)

Cc1nc2ccccc2c2oc(C(=O)NCc3ccc4c(c3)OCO4)cc12
viability: 102% (inactive)

CCCc1cc(C(=O)Cc2ccc(F)cc2)c(O)cc1O
viability: 96.5% (inactive)

Cc1ccc(-n2c(Cc3cccs3)nnc2SCC(=O)Nc2ccc(F)c(F)c2)cc1
viability: 95.7% (inactive)

COc1ccc(OC)c(S(=O)(=O)N(C)CC(=O)N2CCN(c3ccc(F)cc3)CC2)c1
viability: 106% (inactive)

CCCn1c(Nc2nc3ccccc3n2C)nc2ccccc21
viability: 102% (inactive)

CCc1ccc(-c2nc(CN3CCC(C(=O)NCc4ccc(F)cc4)CC3)c(C)o2)cc1
viability: 103% (inactive)

CCOc1ccc(Nc2oc(-c3ccc(Cl)cc3)nc2C#N)cc1
viability: 106% (inactive)

Cc1ccsc1/C=C/C1=Cc2c(sc(NC(=O)CSc3n[nH]c(N)n3)c2C#N)C(C)(C)C1
viability: 112% (inactive)

COc1ccc(Cc2nc(C(=O)Nc3ccc(Cl)cc3)cs2)cc1
viability: 84.3% (inactive)

CCCCCCn1c(N2CCN(c3ccccc3)CC2)nc2c1c(=O)n(C)c(=O)n2C
viability: 101% (inactive)

COC(=O)CSc1nc2ccc(NC(=O)CSc3nnnn3Cc3ccccc3)cc2s1
viability: 108% (inactive)

CC1CCN(S(=O)(=O)c2ccc(NC(=O)Cn3nnc(-c4ccccc4F)n3)cc2)CC1
viability: 90.8% (inactive)

Oc1ccccc1NCC(O)Cn1ccc2ccccc21 (stereo not drawn)
viability: 98.6% (inactive)

COc1ccc(NC(=O)c2ccccc2NC(=O)COc2ccccc2)cc1
viability: 93.3% (inactive)

CC1(C)Nc2ccc(O)cc2-c2c1ssc2=S
viability: 92.1% (inactive)

Cc1ccc(/C=C/C(=O)c2ccccc2)cc1
viability: 85.6% (inactive)

Cn1cc(SCC(=O)Nc2nc3ccccc3s2)c2ccccc21
viability: 82.4% (inactive)

Cc1ccc(C(=O)Nc2ncc(Cc3ccccc3)s2)o1
viability: 103% (inactive)

CCCc1ccc(-c2cc(NC(=O)CSc3n[nH]c(N)n3)n(-c3ccccc3)n2)cc1
viability: 100% (inactive)

Cn1c(=O)c2c(nc(Oc3ccc4c(c3)OCO4)n2Cc2ccc(Cl)cc2)n(C)c1=O
viability: 87.5% (inactive)

CCOC(=O)c1ccc2c(c1)NC(=O)C(N1CCN(c3ccc(OC)cc3)CC1)S2 (stereo not drawn)
viability: 84.9% (inactive)

O=[N+]([O-])c1cccnc1N1CCC(c2cc(-c3cccc(C(F)(F)F)c3)n[nH]2)CC1
viability: 102% (inactive)

Cc1cc(C(=O)Nc2nc3ccc(S(C)(=O)=O)cc3s2)c(C)o1
viability: 92.9% (inactive)

Cc1c(CCOC(=O)C2C3CC4CC(C3)CC2C4)sc[n+]1CC(=O)c1ccc(Br)cc1 (stereo not drawn)
viability: 93.4% (inactive)

O=C(COc1nc2ccccc2nc1N1CCOCC1)N1CCc2ccccc21
viability: 95.5% (inactive)

CCCCc1ccc(Nc2nc(CCC)cc(=O)[nH]2)cc1
viability: 91% (inactive)

COC(=O)C1=C(O)/C(=C\c2ccc(CNC(=O)C(=O)Nc3ccc(C)c(C)c3)o2)N=C1C
viability: 101% (inactive)

CCOc1cc(/C=N\NC(=O)Cn2nc([N+](=O)[O-])cc2C)ccc1OCc1cccc2ccccc12
viability: 89.7% (inactive)

CCC(C)[C@@H](NC(=O)OC(C)(C)C)c1nnc(S(=O)(=O)Cc2cccc(C)c2)o1 (stereo partly drawn)
viability: 91.4% (inactive)

CCOc1ccc(-c2n[nH]c(C)c2Oc2ccc(OC)cc2)c(O)c1
viability: 93.9% (inactive)

Cc1ccc2c(c1)c1cccc3c1n2CCN3CCC(N)=O
viability: 89% (inactive)

Cc1ccc(S(=O)(=O)c2c(C)nn(C(C)(C)C)c2OC(=O)c2cccs2)cc1
viability: 104% (inactive)

Nc1c(S(=O)(=O)c2ccccc2)c2nc3ccccc3nc2n1/N=C/c1cccc(O)c1
viability: 94.2% (inactive)

CC12CCC(=O)C=C1CCC1C2CCC2(C)C(O)CCC12 (stereo not drawn)
viability: 95.3% (inactive)

COc1ccc(-c2noc(-c3ccc(Br)o3)n2)cc1OC
viability: 116% (inactive)

Clc1ccc(Cn2cc(/C=N/n3cnnc3)c3ccccc32)c(Cl)c1
viability: 99% (inactive)

CCOC(=O)c1c(N)sc2c(OC)c(Br)ccc12
viability: 109% (inactive)

O=c1/c(=C/c2ccco2)sc2n1CN(c1cccc(Br)c1)CN=2
viability: 106% (inactive)

O/N=C1\CC/C(=N\O)c2nn(-c3ccccc3Cl)nc21
viability: 87.3% (inactive)

N=c1nc(N)nc2n1NC(c1ccc(F)cc1)=CS2
viability: 104% (inactive)

Cc1c(Cl)cccc1-c1ccc(/C=N/n2cnnc2)o1
viability: 98.9% (inactive)

C=CCN1C(=Nc2cccnc2)SCC1(O)c1ccc(C)cc1 (stereo not drawn)
viability: 86.4% (inactive)

COc1ccc(O)c(-c2cc(-c3cccc(Br)c3)n[nH]2)c1
viability: 86.3% (inactive)

CCCC1(CCC)NC(=O)N(CC(=O)Nc2ccccc2OC)C1=O
viability: 92.2% (inactive)

Cc1c(CN(C)C(=O)c2sc3cc(Cl)ccc3c2Cl)cnn1C
viability: 94.6% (inactive)

Nc1c(C(=O)NCc2ccc(F)cc2)c2nc3ccccc3nc2n1CCCN1CCOCC1
viability: 85.7% (inactive)

COc1ccc(-n2c(SCC(=O)Nc3sc4c(c3C#N)CCCC4)nnc2-c2ccc(O)cc2)cc1
viability: 94.1% (inactive)

Cc1sc2nc(SCC(=O)NCc3ccco3)n(CCc3ccccc3)c(=O)c2c1C
viability: 121% (inactive)

Cc1ccc2[nH]c3c(c2c1)CCC3=O
viability: 110% (inactive)

COc1cc2c(C(=O)NCc3ccc4c(c3)OCO4)cn(CC(C)C)c(=O)c2cc1OC
viability: 106% (inactive)

Cn1c(=O)c2cc(NCc3ccccc3)nnc2n(C)c1=O
viability: 100% (inactive)

COc1cc2cc(C(c3nnnn3C3CCCC3)N3CCc4ccccc43)c(=O)[nH]c2cc1OC (stereo not drawn)
viability: 92.9% (inactive)

Cc1nn(Cc2ccc(Cl)c(Cl)c2)c(C)c1NC(=O)c1cc(-c2ccc3c(c2)OCO3)on1
viability: 94.2% (inactive)

COc1cccc(-c2nnc(Nc3nc4c(F)cccc4s3)o2)c1
viability: 84.7% (inactive)

CCN(CC)c1cc(C)c2cc(NC(=O)c3ccc(Br)o3)ccc2n1
viability: 93% (inactive)

CC(Nc1nc(N2CCN(S(C)(=O)=O)CC2)nc2ccccc12)c1ccccc1 (stereo not drawn)
viability: 92.9% (inactive)

CC1=C(C)CS(=O)N(S(=O)(=O)c2ccc(Cl)cc2)C1 (stereo not drawn)
viability: 106% (inactive)

CN1CCN(c2ccccc2NC(=O)c2ccc(-c3ccc(Cl)cc3Cl)o2)CC1
viability: 88.2% (inactive)

C=C(C)COc1ccc(-c2n[nH]c(C)c2-c2ccccc2OC)c(O)c1
viability: 90.3% (inactive)

CCOC(=O)c1c(CN2CCN(c3ccccc3)CC2)oc2ccc(O)cc12
viability: 83.2% (inactive)

Cc1cccc(-c2nc(CN3CCCC(C(=O)NC4CCCCCC4)C3)c(C)o2)c1 (stereo not drawn)
viability: 90.9% (inactive)

Cc1cc(NC(=O)c2cccc(S(=O)(=O)N3CC(c4ccccc4)CC3=O)c2)no1 (stereo not drawn)
viability: 98.4% (inactive)

CC(C)(C)c1ccc(-c2nnc(SCC(=O)O)n2N)cc1
viability: 103% (inactive)

O=C(NCCC1=CCCCC1)C1CCN(Cc2cnn(-c3ccccc3)c2-n2cccc2)CC1
viability: 92.5% (inactive)

O=C1c2[nH]nc(-c3ccccc3O)c2C(c2cccc(Cl)c2)N1Cc1ccco1 (stereo not drawn)
viability: 98.4% (inactive)

CCOC(=O)c1ccc(NC(=O)CCc2nc(-c3cccc(C)c3)no2)cc1
viability: 107% (inactive)

COc1cccc(C(=O)CSc2nnc(-c3cc(OC)cc(OC)c3)o2)c1
viability: 91.3% (inactive)

CCCCn1c(SCC(=O)Nc2cc(NC(=O)c3ccco3)ccc2C)nc2ccccc2c1=O
viability: 99.3% (inactive)

O=C(Nc1cccc(-c2nnc(-c3ccccc3)o2)c1)c1ccc(Br)o1
viability: 118% (inactive)

Cc1ccc2c(c1)c1c(n2CC(O)Cn2c(C)nc3ccccc32)CCCC1 (stereo not drawn)
viability: 95.1% (inactive)

CCCc1c(C)c2cc(C)ccc2[nH]c1=O
viability: 110% (inactive)

Cc1nn(-c2ccc(Cl)cc2)c2sc(C(=O)N3CCN(c4ccccn4)CC3)cc12
viability: 91.4% (inactive)

Cc1cccc2c1N(CCCOc1ccc(C(C)(C)C)cc1)C(=O)C2=O
viability: 92.2% (inactive)

Cc1nc2cc(N3CCCCC3)c(NC(=O)c3cccnc3)cc2c(=O)n1Cc1ccccc1
viability: 91.8% (inactive)

CCOc1ccc2nc(NC(=O)CN3CCC(n4nnc5cc(F)ccc54)CC3)sc2c1
viability: 82.7% (inactive)

CCOC(=O)c1cnc(-n2nc(C)cc2C)nc1NCc1ccc2c(c1)OCO2
viability: 96.5% (inactive)

O=C(Nc1nnc(-c2ccc3c(c2)OCCO3)o1)c1ccc(Cc2ccccc2)cc1
viability: 97.9% (inactive)
